Test results from ChEMBL document CHEMBL1126145, “Phenyl-substituted analogues of oxotremorine as muscarinic antagonists” (J Med Chem, 1992).

Assays:
[1] = target: Muscarinic acetylcholine receptor; experiment: Determination of dissociation constant from antimuscarinic activity on isolated guinea pig ileum.; type: tissue-based, Cavia porcellus
[2] = target: Muscarinic acetylcholine receptor; experiment: Inhibition of [3H]N-methylscopolamine binding to muscarinic acetylcholine receptor of rat cerebral cortex.; type: tissue-based
Method in brief: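 Male Sprague-Dawley rat (200-300 g) cortex homogenized in 50 mM Na-K phosphate pH 7.4, spun 30000g, resuspended at 10 mg wet tissue/mL. Incubated with (-)-[3H]NMS 0.3 nM plus competitor for 30 min at 30 °C; filtration assay. IC50 from one-site nonlinear fit, converted to Ki by Cheng-Prusoff. Three experiments, each in triplicate.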

Mus musculus = species: Mus musculus; experiment: Antimuscarinic activity on the intact mice.(Dose required to double the dose of oxotremorine inducing a predetermined tremor intensity.); type: functional
Method in brief: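 Male Swiss-Webster mice (24-32 g). Antagonist given i.p. at 200 µmol/kg to groups of ≥6 mice; 6 untreated controls. 20 min later, the i.v. oxotremorine ED50 was estimated by the up-and-down method, with intermittent spontaneous (grade 2) tremor as endpoint. Active compounds were tested at two further doses. The dose doubling the oxotremorine ED50 was found by linear regression of ED50 vs antagonist dose (including zero).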

Structure (SMILES) | Kd [1] [µM] | Ki [2] [µM] | Tremorolytic dose (Mus musculus) [µM/kg]
CC(=O)N(C)C(C#CCN1CCCC1)c1ccccc1 (stereo unspecified) | 0.62 | 0.31 | 17.4
O=C1CCCN1C(C#CCN1CCCC1)c1ccccc1 (stereo unspecified) | 0.2 | 0.11 | 8.93
O=C1C(c2ccccc2)CCN1CC#CCN1CCCC1 (stereo unspecified) | 11.21 | 6.91 | >200
CC(=O)N(C)C(C)C#CCN1CCCC1 (stereo unspecified) | – | – | 0.6
O=C1CCC(c2ccccc2)N1CC#CCN1CCCC1 (stereo unspecified) | 0.85 | 0.54 | 55.6
O=C1CC(c2ccccc2)CN1CC#CCN1CCCC1 (stereo unspecified) | 15.22 | 5.77 | >200
CC(=O)N(CC#CCN1CCCC1)Cc1ccccc1 | 5.89 | 1.29 | 154
CC(C#CCN1CCCC1)N1C(=O)CCC1=O (stereo unspecified) | – | – | 1.2
CC1CCC(=O)N1CC#CCN1CCCC1 (stereo unspecified) | – | – | 0.4
CC(C#CCN1CCCC1)N1CCCC1=O (stereo unspecified) | 0.091 | – | 0.5
O=C1CCCN1CC#CCN1CCC(c2ccccc2)C1 (stereo unspecified) | 8.1 | 2.4 | 122
O=C1CCC(=O)N1C(C#CCN1CCCC1)c1ccccc1 (stereo unspecified) | 0.1 | 0.12 | 7.29
CN(CC#CCN1CCCC1)C(=O)Cc1ccccc1 | 20.5 | 5.2 | >200
CN(C(=O)C(F)(F)F)C(C#CCN1CCCC1)c1ccccc1 (stereo unspecified) | 0.5 | 0.23 | 26.5
CN1[C@@H]2CC[C@H]1C[C@@H](OC(=O)C(CO)c1ccccc1)C2 (stereo partly specified) [ATROPINE] | – | – | 0.9
